Measurements taken from ChEMBL document CHEMBL1148725, “2,2,2-Trichloro-N-({2-[2-(dimethylamino)ethyl]-1,3-dioxo-2,3-dihydro-1H-benzo[de]isoquinolin- 5-yl}carbamoyl)acetamide (UNBS3157), a novel nonhematotoxic naphthalimide derivative with potent antitumor activity” (J Med Chem, 2007).

How the values were obtained:
[1] = Antiproliferative activity against Hs683 cells after 72 hrs by MTT assay; format: functional, cell-based, Homo sapiens, Hs 683
In short: (§1)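 Cells cultured with each compound for three days; growth then read by the MTT colorimetric assay and reported as IC50 (µM).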

[2] = Antiproliferative activity against U373MG cells after 72 hrs by MTT assay; format: functional, cell-based, Homo sapiens, U-373MG ATCC; details: Homo sapiens, U373 MG, 72 h; in short: as §1
HCT-15 = experiment: Antiproliferative activity against HCT15 cells after 72 hrs by MTT assay; format: functional, cell-based, Homo sapiens; in short: as §1
LoVo = experiment: Antiproliferative activity against LoVo cells after 72 hrs by MTT assay; format: functional, cell-based, Homo sapiens; in short: as §1
A549 = experiment: Antiproliferative activity against A549 cells after 72 hrs by MTT assay; format: functional, cell-based, Homo sapiens; details: Homo sapiens, A549, 72 h; in short: as §1
MCF7 = experiment: Antiproliferative activity against MCF7 cells after 72 hrs by MTT assay; format: functional, cell-based, Homo sapiens; details: Homo sapiens, MCF7, 72 h; in short: as §1
[3] = Toxicity in ip dosed B6D2F1 mouse; format: organism-based; details: in vivo
In short: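 Acute MTD was set by a single i.p. dose to groups of three healthy female B6D2F1 mice, at 2.5, 5, 10, 20, 40, 80 and 160 mg/kg. The MTD is the dose just below the lowest dose that killed at least one mouse.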

L1210 = experiment: Antitumor activity in L1210 cells xenografted B6D2F1 mouse at 80 mg/kg, ip relative to control; format: functional; details: route intraperitoneal
In short: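 Mice grafted with L1210 leukaemia cells on day 0, then dosed i.p. four times weekly on days 1-4 and 8-11. Five mice per group. Outcome is %T/C, the median survival of treated over control. Kruskal-Wallis test followed by Dunn comparisons against control.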

| SMILES | IC50 ([1]; Homo sapiens, Hs 683, 72 h) [µM] | IC50 [2] [µM] | IC50 (HCT-15; Homo sapiens, HCT-15, 72 h) [µM] | IC50 (LoVo; Homo sapiens, LoVo, 72 h) [µM] | IC50 (A549) [µM] | IC50 (MCF7) [µM] | MTD [3] [mg/kg] | Activity (L1210) [%] | IC50 ([1]; hs 683) [µM] | IC50 (HCT-15; hct-15) [µM] | IC50 (LoVo; lovo) [µM] |
| --- | --- | --- | --- | --- | --- | --- | --- | --- | --- | --- | --- |
| COc1cc(/C=N\c2cc3c4c(cccc4c2)C(=O)N(CCN(C)C)C3=O)cc(OC)c1OC | > 10 | 6.4 | > 10 | 5 | 6.7 | > 10 | > 80 | 107 |  |  |  |
| CN(C)CCN1C(=O)c2cccc3cc(NC(=O)Nc4ccc5c(c4)OCO5)cc(c23)C1=O | 5.8 | 1.4 | 7.7 | 4.4 | 5.5 | 6.6 | > 80 | 187 |  |  |  |
| CN(C)CCN1C(=O)c2cccc3cc(NC(=S)Nc4ccc(Cl)cc4)cc(c23)C1=O | > 10 | > 10 | > 10 | 8.7 | > 10 | > 10 | > 80 | 164 |  |  |  |
| CN(C)CCN1C(=O)c2cccc3cc(NCc4cc5c(cc4[N+](=O)[O-])OCO5)cc(c23)C1=O.Cl | 7.6 | > 10 | 8 | 5 | > 10 | > 10 | > 80 | 150 |  |  |  |
| CN(C)CCN1C(=O)c2cccc3cccc(c23)C1=O | 6.9 | 7.5 | 9.2 | 4.7 | 5.6 | 10 | 40 | 156 |  |  |  |
| CCOC(=O)c1ccc(NC(=O)Nc2cc3c4c(cccc4c2)C(=O)N(CCN(C)C)C3=O)cc1 | 2.1 | 2.1 | 7.4 | 1.5 | 1.6 | 3.1 | > 80 | 187 |  |  |  |
| CN(C)CCN1C(=O)c2cccc3cc(NC(=S)Nc4ccc(C#N)cc4)cc(c23)C1=O | > 10 | 9.4 | > 10 | > 10 | > 10 | > 10 | > 80 |  |  |  |  |
| CN(C)CCN1C(=O)c2cccc3cc(NC(=O)Nc4ccc(OC(F)(F)F)cc4)cc(c23)C1=O | 2.6 | 3.1 | 5.8 | 3.2 | 3.1 | 6.5 | > 80 | 194 |  |  |  |
| CN(C)CCN1C(=O)c2cccc3cc(/N=C\c4ccc(C#N)cc4)cc(c23)C1=O | > 10 | 4.2 | 9.9 | 4.1 | 7.7 | 7.4 | > 80 | 135 |  |  |  |
| COc1cc(/C=N\c2cc3c4c(cccc4c2)C(=O)N(CCN(C)C)C3=O)ccc1O | > 10 | > 10 | > 10 | > 10 | > 10 | > 10 | > 80 | 164 |  |  |  |
| CN(C)CCN1C(=O)c2cccc3cc(NC=O)cc(c23)C1=O | 4.8 | 4.4 | 4.3 | 6.6 | 3.9 | 7.4 | > 80 |  |  |  |  |
| CN(C)CCN1C(=O)c2cccc3cc(NC(=O)Nc4ccc(C#N)cc4)cc(c23)C1=O | 5 | 0.9 | 9.7 | 4.2 | 3.5 | 3.1 | > 80 | 207 |  |  |  |
| CN(C)CCN1C(=O)c2cccc3cc(NCc4cc5c(cc4[N+](=O)[O-])OCO5)cc(c23)C1=O |  |  |  |  |  |  | > 80 | 157 | > 10 | > 10 | 8.1 |
| CN(C)CCN1C(=O)c2cccc3cc(NC(=S)NCc4ccc5c(c4)OCO5)cc(c23)C1=O | > 10 | > 10 | > 10 | > 10 | > 10 | > 10 | > 80 |  |  |  |  |
| CN(C)CCN1C(=O)c2cccc3cc(NCc4ccccc4O[C@H]4O[C@H](CO)[C@@H](O)[C@H](O)[C@H]4O)cc(c23)C1=O |  |  |  |  |  |  | > 80 | 113 |  |  |  |
